# Laboratory results taken from ChEMBL document CHEMBL1125894, “Dual-action cephalosporins: cephalosporin 3'-quaternary ammonium quinolones” (1991).
# Tests used:
# [1] = target: T1, Penicillin-binding protein 1A (Escherichia coli K-12) (UniProt P02918); assay: Concentration required for 90% inhibition against 90 kDa penicillin-binding protein 1a binding using [14C]-Pen G as the radioligand.
# T1 sequence (whole entry): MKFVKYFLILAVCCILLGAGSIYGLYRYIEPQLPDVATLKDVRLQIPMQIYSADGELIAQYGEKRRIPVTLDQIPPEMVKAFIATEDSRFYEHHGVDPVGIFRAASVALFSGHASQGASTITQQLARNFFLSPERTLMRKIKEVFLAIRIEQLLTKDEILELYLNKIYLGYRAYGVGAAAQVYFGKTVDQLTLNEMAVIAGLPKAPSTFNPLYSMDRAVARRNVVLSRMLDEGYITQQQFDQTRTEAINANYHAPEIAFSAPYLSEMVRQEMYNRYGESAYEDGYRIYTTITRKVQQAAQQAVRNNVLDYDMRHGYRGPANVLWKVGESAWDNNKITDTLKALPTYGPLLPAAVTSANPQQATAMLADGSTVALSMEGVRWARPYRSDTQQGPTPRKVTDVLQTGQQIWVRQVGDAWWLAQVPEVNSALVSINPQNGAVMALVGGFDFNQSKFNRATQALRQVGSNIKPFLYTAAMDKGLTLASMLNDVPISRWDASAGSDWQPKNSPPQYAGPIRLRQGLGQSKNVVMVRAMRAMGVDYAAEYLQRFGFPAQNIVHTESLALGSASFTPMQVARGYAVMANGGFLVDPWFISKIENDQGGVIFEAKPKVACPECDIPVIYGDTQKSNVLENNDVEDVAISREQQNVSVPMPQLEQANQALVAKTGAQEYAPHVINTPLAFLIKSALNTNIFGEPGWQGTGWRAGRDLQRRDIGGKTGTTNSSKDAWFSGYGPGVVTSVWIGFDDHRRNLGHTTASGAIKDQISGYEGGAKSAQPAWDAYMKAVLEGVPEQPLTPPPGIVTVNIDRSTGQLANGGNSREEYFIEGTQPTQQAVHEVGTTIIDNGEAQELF
# Method in brief: (§1)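 Solubilized membranes from sonicated E. coli DC-0 were used. PBP binding was measured as inhibition of [14C]penicillin G binding to each PBP.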
# Citrobacter freundii = assay: In vitro antibacterial activity against Citrobacter freundii BS 16; type: functional
# Method in brief: (§2)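 Serial 2-fold dilutions in the NCCLS broth microdilution method for aerobic nonfastidious organisms, with an 18-h incubation. The value is reported as the minimum inhibitory concentration (MIC).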
# [2] = target: T2, Peptidoglycan D,D-transpeptidase MrdA (Escherichia coli K-12) (UniProt P0AD65); assay: Concentration required for 90% inhibition against 66 kDa penicillin-binding protein 2 binding using [14C]-Pen G as the radioligand.; method in brief: as §1
# T2 sequence (whole entry): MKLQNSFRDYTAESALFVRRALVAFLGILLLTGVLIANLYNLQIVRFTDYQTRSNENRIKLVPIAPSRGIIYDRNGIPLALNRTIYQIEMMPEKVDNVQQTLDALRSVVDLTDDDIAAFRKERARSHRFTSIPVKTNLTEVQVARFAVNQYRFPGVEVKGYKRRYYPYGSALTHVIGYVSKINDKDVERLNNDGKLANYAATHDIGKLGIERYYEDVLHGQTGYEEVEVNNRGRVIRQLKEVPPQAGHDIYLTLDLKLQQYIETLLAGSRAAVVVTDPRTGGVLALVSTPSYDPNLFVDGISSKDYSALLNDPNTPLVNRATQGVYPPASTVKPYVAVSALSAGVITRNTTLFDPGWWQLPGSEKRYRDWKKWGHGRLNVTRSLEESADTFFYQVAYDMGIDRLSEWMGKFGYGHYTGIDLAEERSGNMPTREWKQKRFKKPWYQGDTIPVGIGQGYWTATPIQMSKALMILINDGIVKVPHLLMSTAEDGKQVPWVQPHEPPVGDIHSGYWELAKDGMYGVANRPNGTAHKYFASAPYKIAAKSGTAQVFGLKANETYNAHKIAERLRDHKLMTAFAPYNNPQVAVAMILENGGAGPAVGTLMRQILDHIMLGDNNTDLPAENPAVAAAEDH
# Staphylococcus aureus = assay: In vivo activity in murine against Staphylococcus aureus 753(MR) infection after sc administration.; type: functional
# Method in brief: (§3)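 Mouse protection test in CD1 Swiss albino mice (18–20 g). Mice were infected intraperitoneally with 0.5 mL of a diluted bacterial suspension, then treated within 5 min with one 1.0 mL subcutaneous dose at the dorsal base of the neck. Doses ranged from 0.05 to 250 mg/kg, with six mice per group. ED50 was calculated by the Reed–Muench method.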
# [3] = target: T3, Penicillin-binding protein 1B (Escherichia coli K-12) (UniProt P02919); assay: Concentration required for 90% inhibition against 90 kDa penicillin-binding protein 1b binding using [14C]-Pen G as the radioligand.; method in brief: as §1
# T3 sequence (whole entry): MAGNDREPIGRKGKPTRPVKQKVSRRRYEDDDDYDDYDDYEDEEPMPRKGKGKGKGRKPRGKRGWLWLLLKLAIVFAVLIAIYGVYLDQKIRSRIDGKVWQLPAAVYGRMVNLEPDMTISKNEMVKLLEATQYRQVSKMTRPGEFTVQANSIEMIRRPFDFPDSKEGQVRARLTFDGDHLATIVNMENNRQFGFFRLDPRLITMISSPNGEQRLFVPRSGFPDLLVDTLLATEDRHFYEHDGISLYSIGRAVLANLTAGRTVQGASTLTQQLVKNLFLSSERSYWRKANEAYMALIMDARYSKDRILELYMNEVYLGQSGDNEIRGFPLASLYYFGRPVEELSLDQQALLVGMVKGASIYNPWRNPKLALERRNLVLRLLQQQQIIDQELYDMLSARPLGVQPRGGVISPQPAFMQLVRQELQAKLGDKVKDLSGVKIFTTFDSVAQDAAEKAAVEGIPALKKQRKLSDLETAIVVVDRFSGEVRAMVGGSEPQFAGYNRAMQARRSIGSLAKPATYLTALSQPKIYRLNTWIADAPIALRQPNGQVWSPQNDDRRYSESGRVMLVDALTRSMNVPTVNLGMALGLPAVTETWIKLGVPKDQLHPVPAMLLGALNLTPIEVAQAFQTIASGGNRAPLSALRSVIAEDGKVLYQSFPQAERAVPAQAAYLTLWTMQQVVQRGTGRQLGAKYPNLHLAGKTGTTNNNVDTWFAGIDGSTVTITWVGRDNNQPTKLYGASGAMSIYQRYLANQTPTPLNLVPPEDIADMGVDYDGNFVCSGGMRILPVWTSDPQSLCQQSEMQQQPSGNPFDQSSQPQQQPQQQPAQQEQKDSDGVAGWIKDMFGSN
# Streptococcus pneumoniae = assay: In vivo activity in murine against Streptococcus pneumoniae 6301 infection after sc administration.; type: functional; method in brief: as §3
# Serratia marcescens = assay: In vivo activity in murine against Serratia marcescens SM infection after sc administration.; type: functional; method in brief: as §3
# Enterobacter cloacae = assay: In vitro antibacterial activity against Enterobacter cloacae 5699; type: functional; method in brief: as §2
smiles,measurement,setting,value
CC(C)(O/N=C(\C(=O)N[C@@H]1C(=O)N2C(C(=O)[O-])=C(C[N+]3(C)CCN(c4c(F)cc5c(=O)c(C(=O)O)cn(CCF)c5c4F)CC3)CS[C@H]12)c1csc(N)n1)C(=O)O,Concentration,[1],2 µg/mL
same,MIC,Citrobacter freundii,2 µg/mL
same,Concentration,[2],100 µg/mL
same,ED50,Staphylococcus aureus,44 mg/kg
same,Concentration,[3],30 µg/mL
same,ED50,Streptococcus pneumoniae,8 mg/kg
same,ED50,Serratia marcescens,8 mg/kg
same,MIC,Enterobacter cloacae,0.25 µg/mL
